Source: PubChem (The Scripps Research Institute Molecular Screening Center)
S1P4 agonist = S1P4 receptor agonists, primary screen, cell-based; activation, % at 4.98 µM; hit rate 0.35% among 220,000; Sphingosine 1-phosphate receptor 4 (Homo sapiens), O95977; S1P4-expressing cell line, agonist reporter assay; AID 1509, 2009; in the data active = activation above about 11%;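 note: 0% = DMSO vehicle and 100% = reference agonist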
NPY-Y1 PAM-ag = NPY-Y1 receptor potentiators or agonists, primary screen, cell-based; activation, % at 3.6 µM; NPY-Y1 expressing cells, potentiator/agonist activation; Neuropeptide Y receptor type 1 (Homo sapiens), P25929; AID 1304, 2008; hit rate 0.37% among 220,000; in the data active = activation above about 33%, passing the limit was not always enough;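 note: cells stimulated with NPY at EC10 then isoproterenol at EC100; 0% = low agonist plus stimulus and 100% = saturating agonist plus stimulus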
NPY-Y2 antag = NPY-Y2 receptor antagonists, primary screen, cell-based. inhibition, % at 2.7 µM. Neuropeptide Y receptor type 2 (Homo sapiens), P49146. NPY-Y2 expressing cells, antagonist mode. hit rate 0.99% among 140,000; in the data active = inhibition above about 17%;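 note: 0% = vehicle with agonist challenge and 100% = reference antagonist with challenge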
Target sequence (P49146 whole entry, looked up): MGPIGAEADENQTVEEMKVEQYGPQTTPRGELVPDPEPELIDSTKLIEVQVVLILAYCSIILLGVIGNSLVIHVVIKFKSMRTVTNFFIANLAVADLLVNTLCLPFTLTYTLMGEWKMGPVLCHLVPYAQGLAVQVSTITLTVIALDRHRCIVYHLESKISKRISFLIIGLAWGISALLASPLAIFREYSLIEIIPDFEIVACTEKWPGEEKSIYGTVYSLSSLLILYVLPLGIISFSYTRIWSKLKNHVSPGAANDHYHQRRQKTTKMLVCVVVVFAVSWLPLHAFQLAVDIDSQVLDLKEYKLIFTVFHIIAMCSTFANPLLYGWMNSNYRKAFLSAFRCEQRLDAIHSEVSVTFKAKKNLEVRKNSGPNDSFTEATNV
NPY2 pot ag = NPY-Y2 potentiators or agonists, primary screen, cell-based; Neuropeptide Y receptor type 2 (Homo sapiens), P49146; cells expressing NPY-Y2, potentiator/agonist read-out; activation, % at 3.6 µM; hit rate 0.45% among 220,000; in the data active = activation above about 27%;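 note: cells stimulated with NPY near EC25 plus isoproterenol at EC100; 0% = vehicle plus submaximal agonist and 100% = vehicle plus saturating agonist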
S1P4 antagonist = S1P4 receptor antagonists, primary screen, cell-based; Sphingosine 1-phosphate receptor 4 (Homo sapiens), O95977; S1P4-expressing cells, antagonist mode, reporter read-out; inhibition, % at 4.98 µM; hit rate 0.26% among 220,000; in the data active = inhibition above about 29%;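 note: 0% = wells stimulated with agonist and 100% = vehicle wells without agonist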
NPY Y1 blocker = NPY-Y1 receptor antagonists, primary screen, cell-based; HEK293-CNG Y1 cells, membrane potential fluorescence; NPY at EC95, then isoproterenol; Neuropeptide Y receptor type 1 (Homo sapiens), P25929; hit rate 1% among 200,000; AID 1040, 2008; inhibition, % at 3.6 µM;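 active = inhibition above the campaign mean inhibition of all tested compounds plus 3 SD, cut at about 20% in these data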;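 note: 0% = DMSO wells given NPY plus isoproterenol and 100% = isoproterenol alone without NPY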
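Material: HEK293 cells with Y1 receptor plus CNG channel; times: compound incubation 1 h at room temperature, readout 45 min post-stimulation; signal: fluorescence, membrane potential probe; read-out basis: fluorescence ratio normalized to % inhibition between controls; benchmarks: full-block control isoproterenol-only wells, zero-block control NPY plus isoproterenol wells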
NPY-Y1 confirm = NPY-Y1 potentiators or agonists, confirmation, cell-based | shares compounds with NPY-Y1 PAM-ag | cell-based NPY-Y1 potentiator/agonist assay | hit rate 20% among 280 | AID 1546, 2009 | activation, % at 3.6 µM; in the data active = activation above about 45%;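 note: cells challenged with NPY at its EC10 plus isoproterenol stimulus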
NPY-Y2 counter = NPY-Y2 potentiators or agonists, counter-screen for NPY-Y1 potentiator project, cell-based, fluorescence; shares compounds with NPY-Y1 PAM-ag; HEK293-CNG cells, membrane-potential fluorescence (FLIPR), 1536-well; activation, % at 3.6 µM; hit rate 20% among 280; AID 1649, 2009; in the data active = activation above about 33%
NPY-Y1 agonist = NPY-Y1 direct agonists without NPY, confirmation, counter-screen for NPY-Y1 potentiator project, cell-based, fluorescence | shares compounds with NPY-Y1 PAM-ag | HEK293 Y1-CNGC, membrane potential fluorescence, agonist mode | activation, % at 3.6 µM | hit rate 50% among 280;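 active = percent activation above the mean of DMSO-only control wells plus 3 SD of those wells, cut at about 18% in these data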;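 note: cells challenged with isoproterenol plus Ro 20-1724 with no NPY in test wells; Y1 agonism lowers isoproterenol-driven cAMP and reduces probe fluorescence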
NPY-Y2 agonist = NPY-Y2 direct agonists without NPY, counter-screen for NPY-Y1 potentiator project, cell-based, fluorescence; HEK293 Y2-CNGC, membrane potential fluorescence, agonist mode; activation, % at 3.6 µM; hit rate 67% among 280; shares compounds with NPY-Y1 PAM-ag;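 active = activation above the solvent-only control wells' mean plus 3 SD, cut at about 11% in these data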;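 note: 0% = DMSO with isoproterenol and 100% = 40 nM NPY maximal response; agonism lowers cAMP so well fluorescence drops in active wells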
CNGC counter = CNGC cAMP sensor activity inhibitors, counter-screen for NPY-Y1 potentiator/agonist project, cell-based, HEK293-CNG parental, membrane potential fluorescence, Y1 set; AID 1704, 2009; isoproterenol cAMP; shares compounds with NPY-Y1 PAM-ag; inhibition, % at 3.6 µM; hit rate 42% among 280;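 active = inhibition above the mean of stimulated solvent-only control wells plus 3 SD, cut at about 22% in these data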;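 note: 0% = isoproterenol-stimulated DMSO wells and 100% = unstimulated DMSO wells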
* hit, by the source's call; · = no result given. This is a sample that favours compounds with a hit; in the whole collection about 2.4% have one here.

SMILES | S1P4 agonist | NPY-Y1 PAM-ag | NPY-Y2 antag | NPY2 pot ag | S1P4 antagonist | NPY Y1 blocker | NPY-Y1 confirm | NPY-Y2 counter | NPY-Y1 agonist | NPY-Y2 agonist | CNGC counter
Brc1ccc(-c2csc(N3CCOCC3)n2)cc1 | 0 | 13 | · | 7 | 1 | 0 | · | · | · | · | ·
Cc1ccccc1C1=NC(C(F)(F)F)(C(F)(F)F)c2c(n(C)c(=O)n(C)c2=O)N1 | 0 | -11 | 0 | 6 | -19 | 7 | · | · | · | · | ·
COC(=O)CNC(=O)CN1C(=O)N(c2ccccc2)C(N(O)C(=O)Nc2ccccc2)C1(C)C (configuration not stated) | 0 | -6 | 1 | -15 | -15 | 0 | · | · | · | · | ·
O=C(N/N=C/c1c[nH]c2ccccc12)c1cccc([N+](=O)[O-])c1 | -1 | -13 | 5 | 8 | -9 | -7 | · | · | · | · | ·
CCCCN(CC)CCNC(=O)c1nn(-c2ccc(OC)cc2)c(=O)c2c1c1ccccc1n2C | -1 | -14 | · | -16 | -5 | 2 | · | · | · | · | ·
Cc1ccc(S(=O)(=O)NCC(=O)N(CC(=O)NCC2CCCO2)Cc2ccco2)cc1 (configuration not stated) | 0 | -9 | · | -13 | -13 | -1 | · | · | · | · | ·
Cc1noc2ncnc(Sc3ccc(Cl)cc3)c12 | -2 | 66* | 11 | 4 | 24 | -2 | -4 | -6 | -11 | 6 | -7
O=C1CCC2S/C(=C/Nc3ccc(C(F)(F)F)cc3)C(=O)N12 (configuration not stated) | 3 | 39* | · | 18 | 2 | -4 | 35 | 18 | 22* | 25* | 30*
O=C1/C(=C/c2ccccn2)SC(=S)N1c1cccc(O)c1 | -1 | 54* | · | 29 | -7 | · | 57* | 38* | 41* | 37* | 32*
Cc1ccn2c(Nc3ccccc3C)c(-c3ccncc3)nc2c1 | 0 | 41* | 0 | 30 | -16 | -4 | 59* | 50* | 36* | 50* | 27*
COc1ccc(N=C2O/C(=C/c3sc(=S)n(CC4CCCO4)c3O)N=C2C#N)cc1 (configuration not stated) | 0 | 53* | · | 21 | -5 | · | 42 | 45* | 22* | 48* | 12
Cc1csc(=Nc2cccnc2)n1CC1CCCCC1 | 3 | 6 | 4 | -8 | -12 | 0 | · | · | · | · | ·
CN(C)Cc1c(O)ccc2oc(Cc3ccccc3)cc12 | 0 | 53* | 8 | 21 | 9 | 1 | 16 | 18 | 21* | 26* | -1
CC(=O)NC12CC3CC(C1)CC(C(=O)OCC(=O)Nc1ncc(Cl)c(C)c1Cl)(C3)C2 | 0 | 45* | 1 | 8 | -29 | -1 | 3 | -1 | -5 | 3 | -5
COc1ccc2cc(C3(C)NC(=O)NC3=O)ccc2c1 (configuration not stated) | 1 | 68* | -1 | 8 | 6 | -7 | 0 | -5 | -6 | -3 | -8
Cc1[nH]c2ccccc2c1N=Nc1ccc(F)cc1 | 1 | 39* | · | 19 | -7 | -7 | 40 | 28 | 33* | 30* | 26*
CCCCc1c(C)c(C#N)c2nc3ccccc3n2c1Cl | 1 | 0 | 6 | 3 | -3 | -1 | · | · | · | · | ·
